Source: PubChem
zfTRPN1 agonist – agonists of zebrafish TRPN1 channel; actives 0.18% (n = 220,000); HEK293 zebrafish TRPN1-YFP, Fluo-8 calcium fluorescence; 100% = response to 87 µM carbachol; AID 1424; activation, % at 3 µM;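 active means activation above its plate's cutoff, the mean activation of test wells on that plate plus 3 SD, cut at about 19% in these data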
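Material: zebrafish TRPN1-YFP in HEK293 cells. Doses: one dose of 3 µM, 0.3% DMSO. Incubation: dye 1 h 37 °C plus 30 min RT. Measured by: intracellular calcium fluorescence with Fluo-8.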
OXTR potentiate – human OXTR potentiation. P30559. CHO-OTR cells, Fluo-8 calcium fluorescence, potentiator mode; 0% = oxytocin EC15, 100% = EC100. activation, % at 3 µM. actives 0.061% (n = 320,000). AID 2445;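 active means activation above that plate's cutoff, the mean activation of tested compounds plus 3 SD, cut at about 6.6% in these data, passing the limit was not always enough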
Target sequence (P30559 whole entry, looked up): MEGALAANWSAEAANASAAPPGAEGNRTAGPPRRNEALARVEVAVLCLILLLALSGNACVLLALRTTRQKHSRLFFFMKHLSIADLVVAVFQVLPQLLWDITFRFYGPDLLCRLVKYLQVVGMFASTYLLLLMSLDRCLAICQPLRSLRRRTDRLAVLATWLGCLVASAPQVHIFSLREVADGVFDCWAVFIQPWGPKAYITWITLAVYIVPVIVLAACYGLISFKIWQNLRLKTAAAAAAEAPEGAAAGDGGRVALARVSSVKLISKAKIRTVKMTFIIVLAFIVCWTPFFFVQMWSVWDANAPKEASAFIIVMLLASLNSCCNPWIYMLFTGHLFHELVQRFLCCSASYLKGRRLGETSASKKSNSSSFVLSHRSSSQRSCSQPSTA
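Assay system: CHO cell line stably expressing human OTR. Reagent: EC15 oxytocin agonist. Dosing: single dose, 3.0 µM nominal final compound concentration. Timing: compound 6 min at room temperature before oxytocin, 100 s read. Signal: kinetic Fluo-8 calcium fluorescence. Controls: oxytocin EC15 low and EC100 high.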
V1aR counter – counter-screen for oxytocin receptor agonists: human V1a receptor agonists; AID 2797; CHO-V1R cells, Fluo-8 calcium fluorescence, agonist mode; 0% DMSO, 100% 3 nM vasopressin; P37288; actives 0.25% (n = 320,000); activation, % at 3 µM;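 active means activation above the mean activation of all tested compounds plus 3 SD, per screening run, cut at about 20% in these data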;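 further: signal is peak over basal fluorescence ratio across a 100 second FLIPR read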
OXTR agonist – human OXTR agonism. CHO-OTR cells, Fluo-8 calcium fluorescence; normalized: DMSO 0%, oxytocin 100%. P30559. actives 0.32% (n = 320,000). activation, % at 3 µM;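 active means activation above the mean of all tested compounds plus 3 SD, cutoff set per screening run, cut at about 20% in these data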;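 further: peak over basal fluorescence ratio from a 100 s FLIPR kinetic read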
TRPML3 agonist – human mucolipin-3 channel agonism | AID 1448 | HEK293 TRPML3-YFP, Fluo-8 calcium fluorescence; 100% = the carbachol control signal | activation, % at 3 µM | actives 0.29% (n = 220,000) | Q8TDD5;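 active means activation above its plate's cutoff, the mean activation of the plate's test wells plus 3 SD, cut at about 12% in these data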
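Material: HEK293 cells stably carrying human TRPML3-YFP; compound dosing: single dose, 3 µM final nominal compound, 0.3% DMSO final; incubation: 1-h 37 °C dye load, 5-s basal, 120-s post-compound reads; technique: Fluo-8 intracellular calcium fluorescence, excitation 470-495 nm, emission 515-575 nm; read-out basis: percent activation from peak-to-basal fluorescence ratio, scaled between DMSO and carbachol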
Numbers stand for hits; 0 = inactive; - = no result given; + = active, no number. A selection: hits, their analogues and other compounds. The true share with any hit is near 0.59%.

SMILES | zfTRPN1 agonist | OXTR potentiate | V1aR counter | OXTR agonist | TRPML3 agonist
Brc1ccc(C2=CC(c3cccs3)n3ncnc3N2)cc1 (stereo not drawn) | 0 | 0 | 75 | 75 | 0
CC(=O)N1CCC(C(=O)Nc2ccc(S(=O)(=O)NCCc3ccccc3)cc2)CC1 | - | 0 | 0 | 0 | -
O=C(NCc1ccc2c(c1)CCO2)Nc1ccccc1 | 0 | 0 | 0 | 0 | 0
CN(C)S(=O)(=O)c1ccc(N2CCCC2)c(C(=O)Nc2nc(-c3cc(F)ccc3F)cs2)c1 | 0 | 0 | 0 | 0 | 0
CC[n+]1c(/C=C2\Sc3ccccc3N2C)ccc2cccc(C)c21 | 41.7 | - | - | - | 17.9
CCN(CC)C1=CC2=CC(=C(C#N)C#N)CCC2CC1 (stereo not drawn) | 332 | 0 | 750 | 807 | 298
CCOC(=O)c1nn(-c2ccccc2)c2nnc(Cc3ccc(C)cc3)c(=O)n12 | 0 | 12 | 0 | 0 | 0
CCOC(=O)c1ccc(NC(=S)N2CCC(O)CC2)cc1 | 0 | 0 | 0 | 0 | 0
CCCCn1c(N)c(N(CC(C)C)C(=O)CCNC(=O)c2ccccc2Cl)c(=O)[nH]c1=O | - | 0 | 0 | 0 | -
Cc1cc(/C=C2\C(=N)N3N=C(C(C)C)SC3=NC2=O)c(C)n1Cc1ccccc1 | 0 | 0 | 43.9 | 47.7 | 0
CCOC(=O)c1c(NC(=O)CN2C(=O)NC(C)(c3ccc(OC(F)F)cc3)C2=O)sc(C)c1C (stereo not drawn) | 0 | 0 | 20 | 27 | 0
CCC(=O)Nc1cccc(NC(=S)NC(=O)Cc2ccccc2)c1 | 0 | 0 | 0 | 0 | 0
CCCn1c(=O)c(C(=O)Nc2ncccc2C)c(O)c2ccccc21 | 0 | 0 | 28 | 30 | 0
CCN1CCN(C2=CC3=CC(=C(C#N)C#N)CCC3CC2)CC1 (stereo not drawn) | 395.3 | - | - | - | 310.2
CN(C)/C=C1\C=C2C(=O)c3ccccc3N2C1=O | 729 | 0 | 95 | 436 | 357
CCCCN(C)C1=CC2=CC(=C(C#N)C#N)CCC2CC1 (stereo not drawn) | 239 | 0 | 873 | 771 | 225
Cc1cc2[nH]c(=O)c(=O)[nH]c2cc1S(=O)(=O)N1CCC(C)CC1 | - | 0 | 0 | 0 | -
Cc1cc(/C=C2\C(=N)N3N=C(c4ccco4)SC3=NC2=O)c(C)n1Cc1ccccc1 | 0 | 0 | 54.2 | 36.1 | 0
COc1ccc(C2(c3ccc(OC)cc3)NC(=O)N(CC(=O)N(C)C3CCC(C)CC3)C2=O)cc1 (stereo not drawn) | - | 0 | 0 | 0 | -
CN1CCN(S(=O)(=O)c2ccc3ccccc3c2)CC1 | 0 | 0 | 0 | 0 | 0
Cc1ccc(C2CC(c3ccc(NS(C)(=O)=O)cc3)=NN2C(=O)c2ccco2)cc1 (stereo not drawn) | 0 | 0 | 0 | 0 | 0
COc1ccc(-c2c(C)c3ccc(O)cc3oc2=O)cc1OC | - | 0 | 0 | 0 | -
COc1ccc(NC(=O)/C(C#N)=C\c2ccc(N3CCOCC3)o2)cc1 | 49 | 0 | 117 | 70 | 40
CC1(C)CC(NCCN2CCN(C3=CC(=C(C#N)C#N)CC(C)(C)C3)CC2)=CC(=C(C#N)C#N)C1 | 0 | 0 | 0 | 0 | 0
CCCCNc1c2c3c(cccc3n(C)c1=O)C(=O)c1ccccc1-2 | 81 | 0 | 134 | 134 | 46
SMILES | zfTRPN1 agonist | OXTR potentiate | V1aR counter | OXTR agonist | TRPML3 agonist
COc1ccc(C2SCCN2C(=S)Nc2cccc(C(F)(F)F)c2)cc1 (stereo not drawn) | 0 | 0 | 22.0 | 39.0 | 0
O=C(CCNS(=O)(=O)c1ccc(Br)cc1)NCCc1ccc(Cl)cc1 | - | 0 | 0 | 0 | -
CC(=O)Oc1c(C)cc(Cl)cc1C(=O)Nc1ccc([N+](=O)[O-])cc1Cl | 26 | 0 | 0 | 0 | 0
CCCc1c(C(=O)NNc2cc(C(F)(F)F)ccc2Cl)cnn1-c1ccccc1 | 0 | 0 | 0 | 0 | 0
Cn1c(CSCc2ccc(Cl)cc2)n[nH]c1=S | 0 | 0 | 0 | 0 | 0
CSCCC(NC(=O)c1ccco1)C(=O)N1CCN(c2ccccc2O)CC1 (stereo not drawn) | - | 0 | 0 | 0 | -
C=CCN1C(c2cccc(C(F)(F)F)c2)=CS/C1=C(/C#N)c1nnc(N2CCOCC2)n1-c1ccccc1 | 21.9 | 0 | 0 | 0 | 60.6
COc1cc(OC)cc(C(=O)NC(=S)NNC(=O)[C@H]2C[C@@H]2c2ccccc2)c1 | 34 | 0 | 0 | 23 | 19
Cc1cccc(CSC(=N)N)c1 | 0 | 0 | 0 | 0 | 0
CCOC(=O)CC1C(=O)NCCN1C(=O)c1cc2c(=O)n3cccc(C)c3nc2s1 (stereo not drawn) | 0 | 0 | 0 | 0 | 0
Cc1ccc(C2C(C(=O)c3cccs3)=C(O)C(=O)N2c2nnc(C)s2)cc1 (stereo not drawn) | 42.3 | 0 | 0 | 0 | 22.0
CCc1ccc(S(=O)(=O)N2CCN(C(=O)C3CCN(C(C)=O)CC3)CC2)cc1 | - | 0 | 0 | 0 | -
Fc1ccc(-[n+]2nc(Nc3ccccc3)sc2-c2c(Cl)cccc2Cl)cc1 | - | 0 | 25 | 23 | -
O=[N+]([O-])c1ccc(O)c(/C=N/n2c(CO)nc3ccccc32)c1 | 0 | 0 | 0 | 0 | 0
NC(=O)COC(=O)CC1CC2CCC1C2 (stereo not drawn) | 0 | 0 | 0 | 0 | 0
CCCCNC(=O)CCn1c(=O)c2ccccc2n(Cc2ccc(Cl)cc2)c1=O | 0 | 15 | 0 | 0 | 0
CCOc1cc(CNCc2ccccc2)ccc1OCc1ccc(Cl)cc1 | - | 0 | 28 | 26 | -
COc1ccccc1-n1c(SCC(=O)Nc2cc(C)on2)nc2c([nH]c3ccccc32)c1=O | - | 0 | 0 | 0 | -
CC(CNC(=O)COc1ccc2c(c1)OCO2)c1ccccc1 (stereo not drawn) | - | 0 | 0 | 0 | -
CSC1=NC2(CC(c3ccccc3)Oc3cc(O)ccc32)CC(C)(C)N1 (stereo not drawn) | 0 | 0 | 42 | 21 | 0
CCN(CC)c1ccc(/C=C(/C#N)C(=O)NCc2ccccc2)o1 | 0 | 0 | 26 | 29 | 14
CC(NC(=O)c1ccccc1Cl)C(=O)OCc1cn2cc(Cl)ccc2n1 (stereo not drawn) | - | 0 | 0 | 0 | -
Fc1ccc(C2=CC(c3ccc(Br)o3)n3ncnc3N2)cc1 (stereo not drawn) | 0 | 0 | 34 | 51 | 0
Cc1cc(C)cc(OCC(=O)NNC(=S)NC(=O)C2CC2)c1 | - | 0 | 0 | 0 | -
CC1C/C(=C/c2cccn2C)C(=O)/C(=C/c2cccn2C)C1 (stereo not drawn) | 0 | 0 | 79 | 58 | 0
CCOc1ccc(NC(=O)CN2C(=O)NC(C)(c3ccc(OC(F)F)cc3)C2=O)cc1 (stereo not drawn) | - | 0 | 43 | 43 | -
CCN(CC)CC(=O)NC12CC3CC(CC(C3)C1)C2 | 0 | 0 | 0 | 0 | 0
NS(=O)(=O)c1ccc(CNS(=O)(=O)c2cccc3nonc23)cc1 | 0 | 0 | 0 | 0 | 0
CCN1/C(=C/c2ccc3cc(C)ccc3[n+]2CC)Sc2cc(C)c(C)cc21 | 49.0 | - | - | - | 20.3
